This sample holds only a part of the variants without activity.
B1: tRNA (parent)
chain: GUUCCGUUGGCGUAAUGGUAACGCGUCUCCCUCCUAAGGAGAAGACUGCGGGUUCGAGUCCCGUACGGAACG

Variants of: B1
Experiment: yeast fitness relative to wild type (ratio to wild type); higher = fitter; tRNA-Arg(CCU), competitive growth, 37 C, YPD
How it was run: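 Amplicons of the tRNA-Arg(CCU) gene were sequenced, 100-nucleotide paired-end, from the start population and from each end population of a pooled yeast competition. The competition, in six parallel replicates, lasted 24 hours in YPD at 37°C. Fitness relative to wild type was calculated from changes in genotype frequencies. Genotypes had to have ≥ 100 starting reads, and estimates < 0.5 were set to 0.5.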

Row | Variant | yeast fitness
1 | GUUCCGUUGGCGUAAUGGUAGCGCGUCUCCCUCCUACGGAGAUGACUGCGGGUUCGAGUCCCGUACGGAACG [A21G A37C A43U] | 0.618
2 | GUUCCGUUGGCGUAAUGGUAGCGCGUCUCCCUCCUACGGAGAAGACUGCGGGUUCGCGUCCCGUACGGAACG [A21G A37C A57C] | ≤ 0.5
3 | GUUCCGUUGGCGUAAUGGUAGCGCGUCUCCCUCCUAUGGAGAAGACUGCGGGUUCGAGUCCCGUAUGGAACG [A21G A37U C66U] | ≤ 0.5
4 | GUUCCGUUGGCGUAAUGGUAGCGCGUCUCCCUCCUAAGGCGAAGACUGCGGGUUAGAGUCCCGUACGGAACG [A21G A40C C55A] | ≤ 0.5
5 | GUUCCGUUGGCGUAAUGGUAGCGCGUCUCCCUCCUAAGGCGAAGACUGCCGGUUCGAGUCCCGUACGGAACG [A21G A40C G50C] | ≤ 0.5
6 | GUUCCGUUGGCGUAAUGGUAGCGCGUCUCCCUCCUAAGGGGCAGACUGCGGGACCGAGUCCCGUACGGAACG [A21G A40G A42C U53A U54C] | ≤ 0.5
7 | GUUCCGUUGGCGUAAUGGUAGCGCGUCUCCCUCCUAAGGGGUAGACUGCGGGUUCGAGGCCCGUACGGAACG [A21G A40G A42U U59G] | ≤ 0.5
8 | GUUCCGUUGGCGUAAUGGUAGCGCGUCUCCCUCCUAAGGAGCUGACUGCGGGUUCCAGUCCCGUAUGGAACG [A21G A42C A43U G56C C66U] | 0.598
9 | GUUCCGUUGGCGUAAUGGUAGCGCGUCUCCCUCCUAAGGAGCAGACUGCAGGUUCGAGUCCCGUACGGAACG [A21G A42C G50A] | 0.648
10 | GUUCCGUUGGCGUAAUGGUAGCGCGUCUCCCUCCUAAGGAGGAGACUGCGGGUUCGAGUCCCGUACGGAACG [A21G A42G] | 0.714
11 | GUUCCGUUGGCGUAAUGGUAGCGCGUCUCCCUCCUAAGGAGGAGGCUGCGGGUUCGAGUCCCGUACGGAACG [A21G A42G A45G] | 0.989
12 | GUUCCGUUGGCGUAAUGGUAGCGCGUCUCCCUCCUAAGGAGGAGACUGCGGGUUCGAGUCCCGUCCAGAACG [A21G A42G A65C G67A] | ≤ 0.5
13 | GUUCCGUUGGCGUAAUGGUAGCGCGUCUCCCUCCUAAGGAGUAGACUGCGGGUUCAAGUCUCGUACGGAACG [A21G A42U G56A C61U] | ≤ 0.5
14 | GUUCCGUUGGCGUAAUGGUAGCGCGUCUCCCUCCUAAGGAGACGACUGCGGGUUCGAGUACCGUACGGAACG [A21G A43C C60A] | ≤ 0.5
15 | GUUCCGUUGGCGUAAUGGUAGCGCGUCUCCCUCCUAAGGAGAUGACUGCGGGUUCGAGUCCCGUACGGAACG [A21G A43U] | 0.963
16 | GUUCCGUUGGCGUAAUGGUAGCGCGUCUCCCUCCUAAGGAGAUGACUGCGGGUUCGACCCCCGUACGGAACG [A21G A43U G58C U59C] | 0.67
17 | GUUCCGUUGGCGUAAUGGUAGCGCGUCUCCCUCCUAAGGAGAAGCCUGCGGGUUCGAGUCCCGUACGGUACG [A21G A45C A69U] | 0.762
18 | GUUCCGUUGGCGUAAUGGUAGCGCGUCUCCCUCCUAAGGAGAAGGGUGCGGGUUCGAGUCCCGUACGGAUCG [A21G A45G C46G A70U] | ≤ 0.5
19 | GUUCCGUUGGCGUAAUGGUAGCGCGUCUCCCUCCUAAGGAGAAGACUGCGGGUUCGCGUCCCGUACGGAACG [A21G A57C] | 0.709

Row | Variant | yeast fitness
20 | GUUCCGUUGGCGUAAUGGUAGCGCGUCUCCCUCCUAAGGAGAAGACUGCGGGUUCGGGUCCCGUAGGGAACG [A21G A57G C66G] | 0.599
21 | GUUCCGUUGGCGUAAUGGUAGCGCGUCUCCCUCCUAAGGAGAAGACUGCGGGUUCGUGUCCCGUACGGAUCG [A21G A57U A70U] | 0.582
22 | GUUCCGUUGGCGUAAUGGUAGCGCGUCUCCCUCCUAAGGAGAAGACUGCGGGUUCGAGUCCCGUGCGGAACG [A21G A65G] | 1.01
23 | GUUCCGUUGGCGUAAUGGUAGCGCGUCUCCCUCCUAAGGAGAAGACUGCGGGUUCGAGUCCCGUACGGACCG [A21G A70C] | 0.993
24 | GUUCCGUUGGCGUAAUGGUAGAGCGUCUCCCUCCUAAGGUGAAGACUGCGGGUUCGAGUCCCGUACGGAACG [A21G C22A A40U] | ≤ 0.5
25 | GUUCCGUUGGCGUAAUGGUAGAGCGUCUCCCUCCUAAGGUGAAGACUGCGGGUUCGAGUCUCGUACGGAACG [A21G C22A A40U C61U] | 0.507
26 | GUUCCGUUGGCGUAAUGGUAGAGCGUCUACCUCCUAAGGAGAAGACUGCGGGUUCGAGUCUCGUACGGAACG [A21G C22A C29A C61U] | ≤ 0.5
27 | GUUCCGUUGGCGUAAUGGUAGAGCGUCUCCCUCCUAAGGAGAAGACUGAGGGUUCCAGUCCCGUACGGAACG [A21G C22A C49A G56C] | ≤ 0.5
28 | GUUCCGUUGGCGUAAUGGUAGAGCGUCUCCCUCCUAAGGAGAAGACUGCGGGUUCGAGUCCUGUAAGGAACG [A21G C22A C62U C66A] | ≤ 0.5
29 | GUUCCGUUGGCGUAAUGGUAGAGCAUCUCCCUCCUAAGGAGAAGAUUGCGGGUACGAGUCCCGUACGGAACG [A21G C22A G25A C46U U54A] | ≤ 0.5
30 | GUUCCGUUGGCGUAAUGGUAGAGCGUCUCCCUCCUAAGGAGAAGACUGCGGGUUCAAGUCCCGUCCGGAACG [A21G C22A G56A A65C] | 0.528
31 | GUUCCGUUGGCGUAAUGGUAGGGCGUCUCCCUCCUAAGGAGAAGACUGUGAGUUCGAGUCCCGUACGGAACG [A21G C22G C49U G51A] | 0.603
32 | GUUCCGUUGGCGUAAUGGUAGGGCAUCUCCCUCCUAAGGAGAAGACUGCGGGUUCGAGUCCCAUACGGAACG [A21G C22G G25A G63A] | ≤ 0.5
33 | GUUCCGUUGGCGUAAUGGUAGGGCAUCUCCCUCCUAAGGAGAAGACUGCGGGUUCGAGUCCCAUACGGUACG [A21G C22G G25A G63A A69U] | ≤ 0.5
34 | GUUCCGUUGGCGUAAUGGUAGGGCGUCUCCCUCCUAAGGAGAAGACUGCGGGCUGGAGUCCCGUACGGAACG [A21G C22G U53C C55G] | 0.698
35 | GUUCCGUUGGCGUAAUGGUAGUGCGUCUCCCUCCUAUGGAGAAGGGUGCGGGUUAGAGUCCCGUACGGAACG [A21G C22U A37U A45G C46G C55A] | ≤ 0.5
36 | GUUCCGUUGGCGUAAUGGUAGUGCGUCUCCCUCCUAAGGAGAAGACUGCGGGUUCGGGUCCCGUACGGAACG [A21G C22U A57G] | 0.614
37 | GUUCCGUUGGCGUAAUGGUAGUGCGUCUCGCUCCUAAGGAGAAGACUGCGAGUUCGAGUCCCGUACGGUACG [A21G C22U C30G G51A A69U] | 0.551

Reference: the RNAGym collection of RNA variant scans (doi:10.1126/science.aae0568)
